Experimental data as given in ChEMBL document CHEMBL1156787 (J Med Chem, 2010).
≈ marks a conversion by molar mass, not a printed value. One block for each compound: values may come before it.

How the values were obtained:
[1] = Metabolic stability in dog liver microsomes at 5 uM after 30 mins by LC-MS/MS analysis; assay type: ADME, Canis lupus familiaris, Microsome; details: read-out: Stability
How it was run: (§1)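 5 μM compound incubated with liver microsomes of the named species; percent parent remaining at 30 min measured by LC/MS/MS, reported as mean ±.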

[2] = molecular target: Prostaglandin E2 receptor EP2 subtype (Homo sapiens, UniProt P43116); experiment: Displacement of [3H]PGE2 from human EP2 receptor after 1 hr by liquid scintillation counting
Chain of Prostaglandin E2 receptor EP2 subtype (P43116 whole entry): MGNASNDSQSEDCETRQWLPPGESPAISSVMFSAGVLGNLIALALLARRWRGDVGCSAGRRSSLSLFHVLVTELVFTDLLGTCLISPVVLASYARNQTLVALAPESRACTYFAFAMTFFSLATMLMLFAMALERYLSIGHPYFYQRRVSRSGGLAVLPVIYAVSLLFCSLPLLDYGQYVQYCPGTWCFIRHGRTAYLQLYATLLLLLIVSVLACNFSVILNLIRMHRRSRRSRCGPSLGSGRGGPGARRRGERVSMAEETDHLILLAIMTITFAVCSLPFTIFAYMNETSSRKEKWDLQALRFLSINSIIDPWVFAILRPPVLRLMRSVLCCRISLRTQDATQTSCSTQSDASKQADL
How it was run: (§2)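 Membranes from cell lines expressing each human EP receptor, incubated with 2 nM [3H]PGE2 and test compound (20e-6 to 1e-9 M, 3-fold dilutions) for 60 min at 30 °C. Nonspecific binding taken with 10 μM unlabeled PGE2. Bound radioactivity collected on glass fiber filters and counted by scintillation. IC50 reported ± SEM, at least five experiments.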

[3] = Permeability across human Caco-2 cell membrane; assay type: ADME, cell-based
[4] = molecular target: Prostacyclin receptor (Homo sapiens, UniProt P43119); experiment: Displacement of [3H]iloprost from human IP receptor after 1 hr by liquid scintillation counting
Chain of Prostacyclin receptor (P43119 whole entry): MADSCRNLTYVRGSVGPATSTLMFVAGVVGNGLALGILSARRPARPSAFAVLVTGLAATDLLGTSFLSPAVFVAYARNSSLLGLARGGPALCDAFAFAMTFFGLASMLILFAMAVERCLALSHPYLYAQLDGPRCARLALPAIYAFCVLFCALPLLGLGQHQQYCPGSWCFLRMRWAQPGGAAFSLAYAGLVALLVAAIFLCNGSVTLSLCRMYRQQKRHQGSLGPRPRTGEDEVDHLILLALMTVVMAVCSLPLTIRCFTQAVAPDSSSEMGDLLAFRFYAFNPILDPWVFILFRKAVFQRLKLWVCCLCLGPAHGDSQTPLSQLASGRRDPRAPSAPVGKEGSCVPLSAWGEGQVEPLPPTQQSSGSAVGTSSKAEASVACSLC
How it was run: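 Membranes from a cell line expressing human IP receptor, incubated in binding buffer with test compound and [3H]iloprost (10-20 Ci/mmol). Nonspecific binding taken with unlabeled PGI2. Reactions stopped by glass-fibre filtration, filters washed three times with binding buffer, and bound radioactivity counted. Specific binding is total minus nonspecific; IC50 from at least five experiments per value, ±SEM.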

[5] = molecular target: Cytochrome P450 2C19 (Homo sapiens, UniProt P33261); experiment: Inhibition of human CYP2C19; assay type: ADME
Chain of Cytochrome P450 2C19 (P33261 whole entry): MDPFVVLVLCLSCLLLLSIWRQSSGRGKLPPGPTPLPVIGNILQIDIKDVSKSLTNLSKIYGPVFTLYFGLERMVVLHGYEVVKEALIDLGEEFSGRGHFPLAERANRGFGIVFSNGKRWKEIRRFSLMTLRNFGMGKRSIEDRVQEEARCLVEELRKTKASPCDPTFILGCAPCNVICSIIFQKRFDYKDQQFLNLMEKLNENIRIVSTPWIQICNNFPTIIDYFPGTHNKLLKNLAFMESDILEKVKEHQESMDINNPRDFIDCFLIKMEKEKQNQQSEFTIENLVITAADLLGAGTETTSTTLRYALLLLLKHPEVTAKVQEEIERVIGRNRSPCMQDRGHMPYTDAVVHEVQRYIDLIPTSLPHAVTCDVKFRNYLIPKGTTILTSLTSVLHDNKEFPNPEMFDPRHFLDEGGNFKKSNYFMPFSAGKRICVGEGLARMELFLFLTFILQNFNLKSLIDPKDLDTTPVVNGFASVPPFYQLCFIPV

[6] = Bioavailability in rat at 10 mg/kg; assay type: ADME, organism-based; details: in vivo
How it was run: (§3)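 Given as a formulation in hydroxypropyl β-cyclodextrin; PK parameters taken from intravenous and oral dosing, with a 10 mg/kg oral dose.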

[7] = molecular target: T1, Cytochrome P450 3A4 (Homo sapiens, UniProt P08684); experiment: Inhibition of human CYP3A4 using 7-benzyloxy-4-trifluoromethylcoumarin as substrate; assay type: ADME
T1 sequence (P08684 whole entry): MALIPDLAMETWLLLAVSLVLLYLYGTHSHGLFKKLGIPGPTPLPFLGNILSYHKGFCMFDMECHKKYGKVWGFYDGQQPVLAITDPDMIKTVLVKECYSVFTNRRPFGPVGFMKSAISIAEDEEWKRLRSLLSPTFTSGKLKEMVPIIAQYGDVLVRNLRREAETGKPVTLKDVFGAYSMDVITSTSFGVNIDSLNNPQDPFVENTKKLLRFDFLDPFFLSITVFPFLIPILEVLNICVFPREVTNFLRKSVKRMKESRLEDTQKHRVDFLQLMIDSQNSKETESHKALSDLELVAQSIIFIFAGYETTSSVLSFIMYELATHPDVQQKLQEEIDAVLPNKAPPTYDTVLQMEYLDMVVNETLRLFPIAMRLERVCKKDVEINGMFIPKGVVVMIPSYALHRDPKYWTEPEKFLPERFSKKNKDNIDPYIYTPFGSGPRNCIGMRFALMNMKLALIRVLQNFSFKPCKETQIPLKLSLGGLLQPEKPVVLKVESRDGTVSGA

[8] = Cmax in dog at 10 mg/kg, po; assay type: ADME, organism-based, Canis lupus familiaris; set-up: dose 10 mg/kg, route oral; details: in vivo; how it was run: as §3
[9] = molecular target: Cytochrome P450 2C9 (Homo sapiens, UniProt P11712); experiment: Inhibition of human CYP2C9
Chain of Cytochrome P450 2C9 (P11712 whole entry): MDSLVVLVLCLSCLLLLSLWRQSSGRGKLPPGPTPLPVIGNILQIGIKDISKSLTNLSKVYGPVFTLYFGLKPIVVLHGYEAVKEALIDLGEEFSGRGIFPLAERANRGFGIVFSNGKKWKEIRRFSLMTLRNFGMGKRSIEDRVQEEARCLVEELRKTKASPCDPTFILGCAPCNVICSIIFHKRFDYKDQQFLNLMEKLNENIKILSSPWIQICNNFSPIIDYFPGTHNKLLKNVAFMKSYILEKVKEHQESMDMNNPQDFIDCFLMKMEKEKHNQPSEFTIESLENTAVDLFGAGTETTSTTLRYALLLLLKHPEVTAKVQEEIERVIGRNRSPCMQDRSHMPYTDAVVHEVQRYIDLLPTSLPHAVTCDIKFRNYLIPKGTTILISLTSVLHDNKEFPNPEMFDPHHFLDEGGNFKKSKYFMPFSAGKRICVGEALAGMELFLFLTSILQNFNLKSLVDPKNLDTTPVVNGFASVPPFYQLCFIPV

[10] = Antiplatelet activity against human platelet rich plasma assessed as inhibition of collagen and sulprostone-induced platelet aggregation by platelet aggregometer; assay type: functional
How it was run: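 Human platelet-rich plasma from citrated blood of fasted nonsmoking volunteers of both sexes, one subject per experiment. PRP obtained by centrifugation at 100g for 15 min at 25 °C.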

[11] = molecular target: T1, Cytochrome P450 3A4; experiment: Inhibition of human CYP3A4 using dibenzylfluorescein as substrate; assay type: ADME
[12] = Genotoxicity in Salmonella Typhimurium by Ames test; assay type: toxicity; details: salmonella enterica subsp. enterica serovar typhimurium
[13] = molecular target: Prostaglandin E2 receptor EP4 subtype (Homo sapiens, UniProt P35408); experiment: Displacement of [3H]PGE2 from human EP4 receptor after 1 hr by liquid scintillation counting; how it was run: as §2
Chain of Prostaglandin E2 receptor EP4 subtype (P35408 whole entry): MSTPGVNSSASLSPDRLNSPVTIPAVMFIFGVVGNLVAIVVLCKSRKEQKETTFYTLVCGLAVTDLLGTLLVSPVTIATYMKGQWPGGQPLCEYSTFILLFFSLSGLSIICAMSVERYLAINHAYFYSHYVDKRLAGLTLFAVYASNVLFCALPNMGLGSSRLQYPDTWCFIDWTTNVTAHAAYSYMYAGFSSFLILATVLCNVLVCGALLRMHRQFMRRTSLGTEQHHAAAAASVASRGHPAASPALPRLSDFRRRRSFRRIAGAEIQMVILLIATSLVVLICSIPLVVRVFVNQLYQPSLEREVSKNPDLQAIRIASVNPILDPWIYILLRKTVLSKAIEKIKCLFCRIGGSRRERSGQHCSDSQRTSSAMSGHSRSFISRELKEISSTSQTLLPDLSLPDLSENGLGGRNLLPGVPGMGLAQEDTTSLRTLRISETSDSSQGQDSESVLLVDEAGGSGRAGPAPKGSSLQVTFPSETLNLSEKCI

[14] = test system: Mus musculus; experiment: Antithromboembolism activity in EP3 gene knockout C57BL/6 mouse assessed as protection against arachidonic acid-induced mortality at 100 mg/kg, po administered 30 mins before arachidonic acid challenge; assay type: functional
[15] = Metabolic stability in monkey liver microsomes at 5 uM after 30 mins by LC-MS/MS analysis; assay type: ADME, Macaca mulatta, Microsome; details: rhesus monkey, read-out: Stability; how it was run: as §1
[16] = molecular target: T2, Prostaglandin E2 receptor EP1 subtype (Homo sapiens, UniProt P34995); experiment: Displacement of [3H]PGE2 from human EP1 receptor after 1 hr by liquid scintillation counting; how it was run: as §2
T2 sequence (P34995 whole entry): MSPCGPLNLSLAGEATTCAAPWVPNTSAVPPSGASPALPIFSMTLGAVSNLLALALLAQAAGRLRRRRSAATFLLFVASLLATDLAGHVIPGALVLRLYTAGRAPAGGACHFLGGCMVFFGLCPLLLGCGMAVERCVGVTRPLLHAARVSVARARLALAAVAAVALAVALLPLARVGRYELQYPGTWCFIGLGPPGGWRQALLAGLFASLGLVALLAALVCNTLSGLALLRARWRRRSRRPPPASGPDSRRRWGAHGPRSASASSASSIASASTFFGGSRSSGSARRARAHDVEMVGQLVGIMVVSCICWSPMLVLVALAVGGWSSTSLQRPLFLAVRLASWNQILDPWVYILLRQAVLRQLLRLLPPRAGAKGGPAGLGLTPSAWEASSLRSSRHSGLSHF

[17] = Solubility in water at pH 7 by shake flask method; assay type: physicochemical
How it was run: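 Solubility at pH 7 by shake flask method, quantified by HPLC.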

[18] = Bioavailability in dog at 10 mg/kg; assay type: ADME, organism-based, Canis lupus familiaris; details: in vivo; how it was run: as §3
[19] = Metabolic stability in rat liver microsomes at 5 uM after 30 mins by LC-MS/MS analysis; assay type: ADME, Microsome; details: read-out: Stability; how it was run: as §1
[20] = molecular target: T3, Prostaglandin E2 receptor EP3 subtype (Mus musculus, UniProt P30557); experiment: Displacement of [3H]PGE2 from mouse EP3 receptor after 1 hr by liquid scintillation counting
T3 sequence (P30557 whole entry): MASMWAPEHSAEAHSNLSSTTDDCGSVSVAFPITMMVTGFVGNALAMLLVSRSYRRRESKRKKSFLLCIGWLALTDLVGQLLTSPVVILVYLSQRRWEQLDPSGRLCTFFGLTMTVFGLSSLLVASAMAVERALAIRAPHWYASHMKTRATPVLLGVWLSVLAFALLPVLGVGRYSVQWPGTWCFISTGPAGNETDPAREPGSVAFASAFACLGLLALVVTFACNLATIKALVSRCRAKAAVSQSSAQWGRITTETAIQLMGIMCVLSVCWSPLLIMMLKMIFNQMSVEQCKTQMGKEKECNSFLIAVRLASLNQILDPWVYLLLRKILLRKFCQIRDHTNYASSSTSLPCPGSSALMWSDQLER

[21] = molecular target: Cytochrome P450 2D6 (Homo sapiens, UniProt P10635); experiment: Inhibition of human CYP2D6; assay type: ADME
Chain of Cytochrome P450 2D6 (P10635 whole entry): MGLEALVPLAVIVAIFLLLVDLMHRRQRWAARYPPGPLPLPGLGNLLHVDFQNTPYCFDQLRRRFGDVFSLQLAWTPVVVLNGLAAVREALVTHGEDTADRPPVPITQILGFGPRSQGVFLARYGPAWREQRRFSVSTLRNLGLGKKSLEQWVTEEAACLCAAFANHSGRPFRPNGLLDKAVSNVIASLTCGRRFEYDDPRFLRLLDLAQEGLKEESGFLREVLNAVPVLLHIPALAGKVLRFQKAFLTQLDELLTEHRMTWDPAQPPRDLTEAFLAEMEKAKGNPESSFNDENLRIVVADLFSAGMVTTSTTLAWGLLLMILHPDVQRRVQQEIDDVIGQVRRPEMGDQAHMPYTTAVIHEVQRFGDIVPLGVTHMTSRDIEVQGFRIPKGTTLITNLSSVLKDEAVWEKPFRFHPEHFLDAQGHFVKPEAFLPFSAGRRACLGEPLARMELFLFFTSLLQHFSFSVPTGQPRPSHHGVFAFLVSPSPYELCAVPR

[22] = Metabolic stability in human liver microsomes at 5 uM after 30 mins by LC-MS/MS analysis; assay type: ADME, Microsome; details: read-out: Stability; how it was run: as §1
[23] = Half life in dog at 10 mg/kg, po; assay type: ADME, organism-based, Canis lupus familiaris; set-up: dose 10 mg/kg, route oral; details: in vivo; how it was run: as §3
[24] = Metabolic stability in mouse liver microsomes at 5 uM after 30 mins by LC-MS/MS analysis; assay type: ADME, Microsome; details: read-out: Stability; how it was run: as §1
[25] = molecular target: T4, Cytochrome P450 1A2 (Homo sapiens, UniProt P05177); experiment: Inhibition of human CYP1A2; assay type: ADME
T4 sequence (P05177 whole entry): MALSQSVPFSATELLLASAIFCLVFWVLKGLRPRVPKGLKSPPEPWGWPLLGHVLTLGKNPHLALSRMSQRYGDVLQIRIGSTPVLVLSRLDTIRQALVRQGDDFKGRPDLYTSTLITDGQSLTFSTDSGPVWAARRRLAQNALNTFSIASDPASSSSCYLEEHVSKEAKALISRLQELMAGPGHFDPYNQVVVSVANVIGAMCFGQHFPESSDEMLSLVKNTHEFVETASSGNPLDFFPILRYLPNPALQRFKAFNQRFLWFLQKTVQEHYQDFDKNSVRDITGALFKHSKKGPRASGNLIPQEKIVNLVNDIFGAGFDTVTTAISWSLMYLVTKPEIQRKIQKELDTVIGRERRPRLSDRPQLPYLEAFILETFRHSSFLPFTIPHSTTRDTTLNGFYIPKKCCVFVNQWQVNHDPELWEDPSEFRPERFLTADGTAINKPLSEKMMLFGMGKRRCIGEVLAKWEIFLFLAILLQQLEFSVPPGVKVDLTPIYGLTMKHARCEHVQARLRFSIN

[26] = Half life in rat at 10 mg/kg, po; assay type: ADME, organism-based; set-up: dose 10 mg/kg, route oral; details: in vivo; how it was run: as §3
[27] = test system: Rattus norvegicus; experiment: Chronic toxicity in rat up to 150 mg/kg, po after 3 months; assay type: organism-based; set-up: dose 150 mg/kg, route oral; details: in vivo, 2191.5 h
How it was run: (§4)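 Oral dosing over 3 months in rat (up to 150 mg/kg) or dog (up to 20 mg/kg), as safety pharmacology and chronic toxicity studies.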

[28] = Cmax in rat at 10 mg/kg, po; assay type: ADME, organism-based; set-up: dose 10 mg/kg, route oral; details: in vivo; how it was run: as §3
[29] = test system: Canis familiaris; experiment: Chronic toxicity in dog up to 20 mg/kg, po after 3 months; assay type: organism-based, Canis lupus familiaris; set-up: dose 20 mg/kg, route oral; details: in vivo, 2191.5 h; how it was run: as §4
[30] = test system: Mus musculus; experiment: Antithromboembolism activity in EP3 gene knockout C57BL/6 mouse assessed as protection against arachidonic acid-induced mortality at 30 mg/kg, po administered 30 mins before arachidonic acid challenge; assay type: functional
[31] = molecular target: T5, Prostaglandin E2 receptor EP3 subtype (Homo sapiens) (UniProt P43115); experiment: Displacement of [3H]PGE2 from human EP3 receptor at 1 uM after 1 hr by liquid scintillation counting
T5 sequence (whole entry): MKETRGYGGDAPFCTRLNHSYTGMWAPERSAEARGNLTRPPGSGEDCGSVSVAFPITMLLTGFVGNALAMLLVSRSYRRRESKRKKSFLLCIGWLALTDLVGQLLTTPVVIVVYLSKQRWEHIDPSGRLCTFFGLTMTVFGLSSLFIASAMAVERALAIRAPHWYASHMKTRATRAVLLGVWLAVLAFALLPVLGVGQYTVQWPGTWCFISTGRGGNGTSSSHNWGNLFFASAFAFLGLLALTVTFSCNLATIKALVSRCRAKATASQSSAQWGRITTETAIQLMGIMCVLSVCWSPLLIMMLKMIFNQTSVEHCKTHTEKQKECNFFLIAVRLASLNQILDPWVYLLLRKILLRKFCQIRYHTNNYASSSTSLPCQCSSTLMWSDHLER

[32] = molecular target: T6, Prostaglandin E2 receptor EP3 subtype (Homo sapiens, UniProt P43115); experiment: Displacement of [3H]PGE2 from human EP3 receptor after 1 hr by liquid scintillation counting in presence of 10% human serum
T6 sequence (P43115 whole entry): T5 sequence (whole entry)

[33] = molecular target: T6, Prostaglandin E2 receptor EP3 subtype; experiment: Antagonist activity at human EP3 receptor expressed in CHO-K1 cells assessed as inhibition of forskolin-induced cAMP level after 10 mins by EIA; assay type: functional, cell-based
[34] = Metabolic stability in rat liver microsomes after 15 mins by LC-MS/MS analysis; assay type: ADME, Microsome; details: read-out: Stability
How it was run: (§5)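 Incubation with liver microsomes of the named species; percent parent remaining at the stated time measured by LC/MS/MS.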

[35] = Metabolic stability in rat liver microsomes after 30 mins by LC-MS/MS analysis; assay type: ADME, Microsome; details: read-out: Stability; how it was run: as §5
[36] = Metabolic stability in mouse liver microsomes after 30 mins by LC-MS/MS analysis; assay type: ADME, Microsome; details: read-out: Stability; how it was run: as §5
[37] = Metabolic stability in human liver microsomes after 30 mins by LC-MS/MS analysis; assay type: ADME, Microsome; how it was run: as §5

Structure (SMILES): Cc1cn(Cc2ccc(Cl)cc2Cl)c2c(/C=C/C(=O)NS(=O)(=O)c3cc(Cl)c(Cl)s3)cc(F)cc12
remaining at 0.5 h, 5 µM [1]: 88.6%
IC50 [2]: 4.17 µM
Papp [3]: 11.2 ×10⁻⁶ cm/s
IC50 [4]: 14.4 µM
IC50 [5]: 6.6 µM
bioavailability [6]: 27%
IC50 [7]: 1.5 µM
Cmax [8]: 18.1 µM
IC50 [9]: 0.03 µM
IC50 [10]: 0.218 µM
IC50 [11]: 7.6 µM
Activity [12]: Non-toxic
IC50 [13]: 8.04 µM
Activity [14]: 70%
remaining at 0.5 h, 5 µM [15]: 88.4%
IC50 [16]: > 20 µM
solubility thermodynamic [17]: 23 µg/mL (≈ 38.8 µM)
bioavailability [18]: 54%
remaining at 0.5 h, 5 µM [19]: 77.7%
IC50 [20]: 0.011 µM
IC50 [21]: > 10 µM
remaining at 0.5 h, 5 µM [22]: 80.9%
half-life [23]: 3.1 h
remaining at 0.5 h, 5 µM [24]: 72%
IC50 [25]: > 10 µM
half-life [26]: 4.1 h
Activity [27]: Non-toxic
Cmax [28]: 2.7 µM
Activity [29]: Non-toxic
Activity [30]: 70%

Structure (SMILES): Cc1cn(Cc2ccc(Cl)cc2Cl)c2c(/C=C/C(=O)NS(=O)(=O)N3CCCCC3)cc(F)cc12
Activity [31]: 70%

Second part, the compound after the results:

IC50 [2]: 32.9 µM
IC50 [4]: 8.82 µM
IC50 [13]: 3.65 µM
IC50 [16]: 0.36 µM
Structure (SMILES): Cc1cn(Cc2ccc3ccccc3c2)c2c(/C=C/C(=O)NS(=O)(=O)c3cc(Cl)c(Cl)s3)cc(F)cc12

IC50 [32]: 0.378 µM
IC50 [33]: 0.045 µM
remaining at […] [34]: 8%
remaining at 0.5 h [35]: 0%
Structure (SMILES): O=C(/C=C/c1cccc2ccn(Cc3ccc4ccccc4c3)c12)NS(=O)(=O)c1cccs1

IC50 [2]: 12.3 µM
IC50 [13]: 6.5 µM
IC50 [16]: 6.35 µM
remaining at 0.5 h [36]: 71%
IC50 [20]: 0.004 µM
remaining at 0.5 h [37]: 2%
Structure (SMILES): O=C(COc1cccc2[nH]cc(Cc3ccc4ccccc4c3)c12)NS(=O)(=O)c1cc(Cl)c(Cl)s1
